Hits are enriched below; roughly 2.7% of the tested compounds scored in any of these assays.
PRMT1 FP inh: PRMT1 methyltransferase inhibitors, primary screen, biochemical, fluorescence polarization; Protein arginine N-methyltransferase 1 (Homo sapiens), Q99873; recombinant PRMT1, activity-based probe fluorescence polarization; inhibition, % at 2.79 µM; 370,000 compounds, 1.3% hits; AID 652257, 2013;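 active means inhibition above about 21% made by adding two undisclosed values, limit read from the data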
SIAE primary: human SIAE inhibitors, primary screen, biochemical, fluorescence polarization, FP-Rh probe, 1536-well HTS | Sialate O-acetylesterase (Homo sapiens), Q9HAT2 | SIAE FP-Rh probe binding | inhibition, % at 9.66 µM | 370,000 compounds, 0.69% hits | AID 1053197, 2014;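 active means inhibition above a cutoff: mean of compounds within the control limits plus 3 SD of those, cut at about 17% in these data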;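 further: 0% = plate median of compound wells and 100% = probe without SIAE protein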
Target sequence (Q9HAT2 whole entry, looked up): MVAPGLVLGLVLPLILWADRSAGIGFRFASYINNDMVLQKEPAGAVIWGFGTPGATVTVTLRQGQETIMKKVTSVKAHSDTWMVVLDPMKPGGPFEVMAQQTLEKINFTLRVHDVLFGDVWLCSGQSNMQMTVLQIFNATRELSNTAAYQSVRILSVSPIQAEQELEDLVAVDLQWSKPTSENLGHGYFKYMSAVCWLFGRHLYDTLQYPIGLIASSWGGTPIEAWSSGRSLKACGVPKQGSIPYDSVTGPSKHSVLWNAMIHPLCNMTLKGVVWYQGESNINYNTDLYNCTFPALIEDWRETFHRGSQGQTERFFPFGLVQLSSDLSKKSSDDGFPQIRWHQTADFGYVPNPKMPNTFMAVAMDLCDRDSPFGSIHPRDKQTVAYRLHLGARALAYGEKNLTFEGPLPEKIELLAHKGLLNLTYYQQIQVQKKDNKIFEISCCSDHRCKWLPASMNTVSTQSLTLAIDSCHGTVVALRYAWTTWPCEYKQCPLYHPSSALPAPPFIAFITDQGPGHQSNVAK
HTRA1 inhibitor: HTRA1 serine protease inhibitors, primary screen, biochemical, fluorescence polarization, HTS; recombinant HTRA1, FP-rhodamine activity-based probe; inhibition, % at 5.96 µM; Q92743; 340,000 compounds, 0.5% hits; AID 504803, 2011; in the data active means inhibition above about 36%;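 further: 0% = enzyme with DMSO and 100% = wells lacking enzyme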
mABHD4 FP: ABHD4 inhibitors, primary screen, biochemical, fluorescence polarization, mouse; purified mABHD4, FP-Rh probe fluorescence polarization; inhibition, % at 8.92 µM; 370,000 compounds, 0.54% hits; AID 720543, 2013;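 active means inhibition exceeding the mean over every tested compound plus 3 SD, cut at about 30% in these data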;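 further: 0% = plate median of compound wells and 100% = S159A mutant with DMSO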
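assay system = mABHD4 protein | compound dosing = single nominal dose of 8.92 µM, 0.89% DMSO final | read-out basis = percent inhibition of probe binding, normalized to plate controls | schedule = Enzyme–compound pre-incubation 45 min, then probe 60 min, both 25 °C | detection = fluorescence polarization, excitation 525 nm, emission 598 nm, BODIPY TMR filters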
TCR CD3 inh: inhibitors of human TCR-CD3 interaction, primary screen, biochemical, fluorescence, TAMRA-labeled TCR probe; inhibition, % at 9.4 µM; 360,000 compounds, 0.37% hits; T-cell receptor (TCR); in the data active means inhibition above about 19%;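 further: recombinant mutant TCR 2C K166C tagged with TAMRA read by polarization; 0% = receptor in buffer alone and 100% = receptor with positive control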
mABHD4 conf: ABHD4 inhibitors, retest, confirmation, biochemical, fluorescence polarization, mouse. shares compounds with mABHD4 FP. purified mABHD4, FP-Rh probe fluorescence polarization. inhibition, % at 8.92 µM. 1,800 compounds, 55% hits;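 active means mean inhibition across replicates above the hit cutoff set in the primary screen, cut at about 30% in these data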;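 further: 0% = wild-type ABHD4 with DMSO and 100% = catalytically dead S159A mutant with DMSO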
* marks the source's active call; other numbers are inactive results.

For C[C@@H]1ON(C)[C@H]2C[C@H]3c4[nH]c5c(-c6ccc(C(F)(F)F)cc6)cccc5c4CCN3C(=O)[C@@H]12 the results were PRMT1 FP inh -3, SIAE primary -7, mABHD4 FP 30*, TCR CD3 inh 1 and mABHD4 conf 29.
Screening CC1CC(C)(C)CC2(C1)NC(=O)N(CC(=O)Nc1ccc3c(c1)OCO3)C2=O (stereo not given) returned PRMT1 FP inh -4, SIAE primary 17, HTRA1 inhibitor 11, mABHD4 FP -7 and TCR CD3 inh -6.
For COc1cc(/C=N/Nc2ccc(Cl)c(C(=O)O)c2)ccc1OC(=O)c1ccco1 the results were PRMT1 FP inh 4, SIAE primary 11, HTRA1 inhibitor -3, mABHD4 FP 6 and TCR CD3 inh 5.
Screening Nc1ccc(C(=O)OCCc2ccccc2)cc1 returned PRMT1 FP inh 2, SIAE primary 0, HTRA1 inhibitor -7, mABHD4 FP -6 and TCR CD3 inh 8.
CCCC[C@H](CN[C@@H](CNC)[C@H](C)CC)NCCC12CCC(CC1)C2 was read as PRMT1 FP inh 1, SIAE primary 9, HTRA1 inhibitor 1, mABHD4 FP 10 and TCR CD3 inh 5.
`O=C(Nc1ccccc1Cl)O[C@@H]1CC[C@@]23CCCN2C(=O)CCC[C@H]3C1` gave PRMT1 FP inh -2, SIAE primary -2 and mABHD4 FP 0.
For CC1(C)Nc2ccc(O)cc2-c2c1ssc2=S the results were PRMT1 FP inh 22*, SIAE primary 3, HTRA1 inhibitor 20, mABHD4 FP 37*, TCR CD3 inh -4 and mABHD4 conf 32*.
`O=C(O)c1ccc(N/N=C/c2ccc(-c3ccccc3Cl)o2)cc1` gave PRMT1 FP inh 2, SIAE primary 14, HTRA1 inhibitor -2, mABHD4 FP 40*, TCR CD3 inh 0 and mABHD4 conf 46*.
O=C(CNc1cccc2ccccc12)N/N=C/C(Br)=C/c1ccccc1 was read as PRMT1 FP inh 20, SIAE primary 7, HTRA1 inhibitor 22, mABHD4 FP 32*, TCR CD3 inh 3 and mABHD4 conf 3.
COc1ccc(CNCc2cc3c(cc2[N+](=O)[O-])OCO3)cc1 was read as PRMT1 FP inh 14, SIAE primary 11, HTRA1 inhibitor 11, mABHD4 FP 33*, TCR CD3 inh 10 and mABHD4 conf 6.
`Cc1ccccc1NC1=C/C(=N\S(=O)(=O)c2ccc(C(=O)O)cc2)c2ccccc2C1=O` gave PRMT1 FP inh 6, SIAE primary 4, HTRA1 inhibitor 26, mABHD4 FP 63*, TCR CD3 inh 4 and mABHD4 conf 65*.
For CCc1ccc[n+](-c2[nH]c(=O)sc2/C=N/N=C(\[O-])c2ccncc2)c1 the results were PRMT1 FP inh 0, SIAE primary 7, HTRA1 inhibitor 6, mABHD4 FP 1 and TCR CD3 inh 5.
Oc1ccc(N2CCN(Cc3cc4c(cc3Br)OCCO4)CC2)cc1 was read as PRMT1 FP inh 23*, SIAE primary 10, HTRA1 inhibitor 18, mABHD4 FP 34*, TCR CD3 inh 6 and mABHD4 conf 14.
`CC1=NN(c2ccccc2)C(=O)/C1=C/c1c(O)n(-c2ccc(F)cc2)[nH]c1=O` gave PRMT1 FP inh 3, SIAE primary -20, HTRA1 inhibitor 10, mABHD4 FP 37*, TCR CD3 inh 9 and mABHD4 conf 47*.
For O=C(O)C1CCN(S(=O)(=O)c2ccc3[nH]ccc3c2)CC1 the results were PRMT1 FP inh -3, SIAE primary 0, HTRA1 inhibitor 1, mABHD4 FP 30*, TCR CD3 inh 0 and mABHD4 conf 29.
Screening O=C(C=Cc1ccco1)c1ccc([N+](=O)[O-])cc1 returned PRMT1 FP inh 23*, SIAE primary 10, HTRA1 inhibitor 2, mABHD4 FP 37*, TCR CD3 inh 5 and mABHD4 conf 5.
For Cc1ccccc1NC(=O)Cc1nc(COC(=O)c2cccc([N+](=O)[O-])c2)cs1 the results were PRMT1 FP inh -1, SIAE primary 6, HTRA1 inhibitor -7, mABHD4 FP 54*, TCR CD3 inh 8 and mABHD4 conf 42*.
For COc1cc(/C=C2/C(=O)NN(c3cccc(Cl)c3)C2=O)cc(OC)c1O the results were PRMT1 FP inh 22*, SIAE primary 9, HTRA1 inhibitor 6, mABHD4 FP 36*, TCR CD3 inh 2 and mABHD4 conf 16.
For CC1CCCC(C)N1C(=O)COC(=O)CCC(=O)c1cccs1 (stereo not given) the results were PRMT1 FP inh -2, SIAE primary 5, HTRA1 inhibitor -2, mABHD4 FP 60*, TCR CD3 inh 9 and mABHD4 conf -7.
For CCCCn1c(N)c(N(CC(C)C)C(=O)C2CCCO2)c(=O)[nH]c1=O (stereo not given) the results were PRMT1 FP inh 1, SIAE primary 0, HTRA1 inhibitor 3, mABHD4 FP 32*, TCR CD3 inh 6 and mABHD4 conf -4.
For COc1ccc2nc(-n3c(O)c(C4=c5ccccc5=NC4=O)[nH]c3=S)sc2c1 the results were PRMT1 FP inh 3, SIAE primary 3, HTRA1 inhibitor 30, mABHD4 FP 52*, TCR CD3 inh 0 and mABHD4 conf 169*.
`O=C(O)C1CCCN1c1nc(-c2ccc(Cl)c(Cl)c2)cc(C(F)(F)F)n1` (stereo not given) gave PRMT1 FP inh -2, SIAE primary 0, HTRA1 inhibitor 2, mABHD4 FP -6 and TCR CD3 inh 8.
CN1/C(=C\C(=O)C(F)F)C(C)(C)c2ccccc21 was read as PRMT1 FP inh -1, SIAE primary 0, HTRA1 inhibitor -5, mABHD4 FP -9 and TCR CD3 inh 3.
Screening CC(/C=N/Nc1nc2ccccc2[nH]1)=C\c1ccccc1 returned PRMT1 FP inh 4, SIAE primary 11, HTRA1 inhibitor 13, mABHD4 FP 42*, TCR CD3 inh -3 and mABHD4 conf 44*.
`CCOC(=O)c1ccc(N/C=C/C(=O)C(C)(C)C)cc1` gave PRMT1 FP inh 1, SIAE primary 4, HTRA1 inhibitor -2, mABHD4 FP -6 and TCR CD3 inh -1.
Screening COc1cccc(/C=C2/C(=O)NN(c3ccc(C)c(C)c3)C2=O)c1 returned PRMT1 FP inh 8, SIAE primary 11, HTRA1 inhibitor 3, mABHD4 FP 35*, TCR CD3 inh 5 and mABHD4 conf 13.
CCOCCCNC(=O)C1CCN(S(=O)(=O)c2cc3c(cc2Br)CCN3C(=O)CC)CC1 was read as PRMT1 FP inh -1, SIAE primary 9 and mABHD4 FP 4.

From PubChem
